# Assay results from ChEMBL document CHEMBL1629547, “Zidovudine impairs adipogenic differentiation through inhibition of clonal expansion” (Antimicrob Agents Chemother, 2008).
# Active and inactive are the calls of the source. The rule behind the calls is not given here.
# Key:
# [1] = species: Mus musculus; assay: Induction of preadipocyte differentiation in mouse 3T3-F442A cells assessed as adiponectin mRNA expression on day 9 by RT-PCR analysis; format: functional, cell-based
# In short: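 3T3-F442A preadipocytes were exposed to drug or vehicle from day −7, induced on day 0 and differentiated to day +9, when RNA was taken. Adiponectin mRNA was measured by real-time RT-PCR (42 cycles, 94/55/72°C) against transferrin receptor as calibrator. RNA and cDNA were pooled; there were three independent experiments with triplicate PCR each.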
# [2] = species: Mus musculus; assay: Antiproliferative activity against mouse 3T3-F442A cells assessed as [3H]thymidine incorporation; format: functional, cell-based
# [3] = species: Mus musculus; assay: Induction of adipocyte differentiation in mouse 3T3-F442A cells assessed as PPARgamma mRNA expression on day 6 by RT-PCR analysis; format: functional, cell-based
# [4] = species: Mus musculus; assay: Induction of adipocyte differentiation in mouse 3T3-F442A cells assessed as triglyceride accumulation at 1 uM on day 9 by oil red O staining relative to control; format: functional, cell-based
# In short: (§1)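 Drug was added to 3T3-F442A cells only after clonal expansion was complete. On day 9 cells were fixed in formalin and stained with 0.0021% Oil red O in 60% isopropanol. Dye was extracted with 100% isopropanol and fluorescence read at 495 nm. Data are from four independent experiments, ANOVA with Bonferroni versus control.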
# [5] = species: Mus musculus; assay: Induction of adipocyte differentiation in mouse 3T3-F442A cells assessed as C/EBPalpha mRNA expression on day 6 by RT-PCR analysis; format: functional, cell-based
# [6] = Cytotoxicity against mouse 3T3-F442A cells at 1 uM after 8 days by trypan blue staining
# [7] = Antiproliferative activity against mouse 3T3-F442A cells assessed as [3H]thymidine incorporation at 1 uM; format: functional
# [8] = test system: 3T3-F442A (Mus musculus); assay: Induction of preadipocyte differentiation in mouse 3T3-F442A cells assessed as PPARgamma mRNA expression on day 4 by RT-PCR analysis
# [9] = test system: 3T3-F442A; assay: as above
# [10] = Cytotoxicity against mouse 3T3-F442A cells at 6 uM after 8 days by trypan blue staining
# [11] = test system: 3T3-F442A (Mus musculus); assay: Induction of preadipocyte differentiation in mouse 3T3-F442A cells assessed as C/EBPalpha mRNA expression on day 6 by RT-PCR analysis
# [12] = test system: 3T3-F442A; assay: as above
# [13] = Antiproliferative activity against mouse 3T3-F442A cells assessed as [3H]thymidine incorporation at 6 uM; format: functional
# [14] = test system: Homo sapiens; assay: Antiproliferative activity against human subcutaneous preadipocyte assessed as [3H]thymidine incorporation at 6 uM; format: functional
# In short: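 Primary human subcutaneous preadipocytes (collagenase-digested abdominal fat, kept in DMEM-Ham's F-12 1:1 with 10% FBS and 172 µM ascorbate 2-phosphate) were given drug or vehicle for 24 h. [3H]thymidine was then added for a further 24 h, and cells were filter-harvested and counted by beta counter (cpm). There were 4 to 16 replicates per experiment, in at least 3 independent experiments.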
# [15] = species: Mus musculus; assay: Induction of preadipocyte differentiation in mouse 3T3-F442A cells assessed as triglyceride accumulation at 0.1 uM after 9 days by oil red O staining relative to control; format: functional, cell-based
# In short: (§2)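 Drug was present while 3T3-F442A cells differentiated. On day 9 cells were fixed in 10% formalin and stained with 0.0021% (wt/vol) Oil red O in 60% isopropanol. Cells were dried, dye extracted with 100% isopropanol, and fluorescence read at 495 nm. Data are from three independent experiments, Mann-Whitney U test versus control.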
# [16] = species: Mus musculus; assay: Induction of preadipocyte differentiation in mouse 3T3-F442A cells assessed as triglyceride accumulation at 6 uM after 9 days by oil red O staining relative to control; format: functional, cell-based; in short: as §2
# [17] = species: Mus musculus; assay: Antiproliferative activity against mouse 3T3-F442A cells assessed as mtDNA depletion; format: functional, cell-based
# [18] = Antiproliferative activity against mouse 3T3-F442A cells assessed as [3H]thymidine incorporation at 3 uM; format: functional
# [19] = species: Mus musculus; assay: Antiproliferative activity against mouse 3T3-F442A cells assessed as [3H]thymidine incorporation at 0.1 uM; format: functional, cell-based
# [20] = Antiproliferative activity against mouse 3T3-F442A cells assessed as [3H]thymidine incorporation at 180 uM; format: functional
# [21] = species: Mus musculus; assay: Induction of preadipocyte differentiation in mouse 3T3-F442A cells assessed as triglyceride accumulation at 3 uM after 9 days by oil red O staining relative to control; format: functional, cell-based; in short: as §2
# [22] = species: Mus musculus; assay: Induction of adipocyte differentiation in mouse 3T3-F442A cells assessed as triglyceride accumulation at 6 uM on day 9 by oil red O staining relative to control; format: functional, cell-based; in short: as §1
smiles,measurement,setting,value
Cc1cn([C@H]2C[C@H](N=[N+]=[N-])[C@@H](CO)O2)c(=O)[nH]c1=O [ZIDOVUDINE],Activity,[1],Active
same,Activity,[2],Active
same,Activity,[3],inactive
same,Activity,[4],inactive
same,Activity,[5],inactive
same,Activity,[6],Non-toxic
same,Activity,[7],30%
same,Activity,[8],Active
same,Activity,[9],Active
same,Activity,[10],Non-toxic
same,Activity,[11],Active
same,Activity,[12],Active
same,Activity,[13],30%
same,Activity,[14],Active
same,Activity,[15],inactive
same,Activity,[16],Active
same,Activity,[17],inactive
same,Activity,[18],30%
same,Activity,[19],inactive
same,Activity,[20],30%
same,Activity,[21],inactive
same,Activity,[22],inactive
